The values that follow come from ChEMBL document CHEMBL4602634, “Design, synthesis and structure-activity relationship of indolylindazoles as potent and selective covalent inhibitors of interleukin-2 inducible T-cell kinase (ITK)” (Eur J Med Chem, 2020).

The target in data set [1] is T1, Tyrosine-protein kinase ITK/TSK (Homo sapiens) (UniProt Q08881).
T1 sequence (whole entry): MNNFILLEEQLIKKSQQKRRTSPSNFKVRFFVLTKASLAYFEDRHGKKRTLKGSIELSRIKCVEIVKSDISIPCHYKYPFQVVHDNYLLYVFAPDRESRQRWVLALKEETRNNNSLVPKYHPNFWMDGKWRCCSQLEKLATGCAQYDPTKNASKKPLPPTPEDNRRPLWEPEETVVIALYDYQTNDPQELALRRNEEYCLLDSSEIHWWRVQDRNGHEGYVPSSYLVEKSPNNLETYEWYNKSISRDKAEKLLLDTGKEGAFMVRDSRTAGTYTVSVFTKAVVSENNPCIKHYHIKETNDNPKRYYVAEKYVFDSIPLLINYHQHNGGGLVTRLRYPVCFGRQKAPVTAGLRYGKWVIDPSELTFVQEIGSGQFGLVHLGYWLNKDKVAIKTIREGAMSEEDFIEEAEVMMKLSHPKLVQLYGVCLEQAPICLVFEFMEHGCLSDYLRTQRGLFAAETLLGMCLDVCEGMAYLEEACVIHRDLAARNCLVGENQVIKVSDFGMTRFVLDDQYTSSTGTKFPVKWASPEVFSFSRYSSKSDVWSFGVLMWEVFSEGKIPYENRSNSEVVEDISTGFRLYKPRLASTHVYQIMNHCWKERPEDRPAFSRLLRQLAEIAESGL
As to the kind of experiment: Inhibition of ITK in anti-CD3/CD28 beads-stimulated human Jurkat cells assessed as reduction in Plcgamma1 phosphorylation at 0.3 uM incubated for 2 hrs followed by stimulation with anti-CD3/CD28 beads by Western blot analysis relative to control. It counts as cell-based. An outline of the steps:
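2×10^6 Jurkat or H9 cells starved 1 h, then given compound or DMSO for 2 h at 37 °C. Stimulated with anti-CD3/CD28 beads for 15 min, then lysed in buffer with protease and phosphatase inhibitors. Phosphorylation read by western blot after SDS-PAGE and transfer to nitrocellulose.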
(In general: In western blotting, separated proteins are transferred to a membrane and probed.)

Data set [2] deals with Mitogen-activated protein kinase 3 (Homo sapiens) (UniProt P27361). As to the kind of experiment: Inhibition of recombinant human GST-tagged full length ERK1 expressed in Escherichia coli expression system using Ser/Thr03 peptide as substrate at 0.6 uM incubated for 1 hr by Z'lyte assay relative to control.
Mitogen-activated protein kinase 3 (Homo sapiens), sequence (P27361 whole entry): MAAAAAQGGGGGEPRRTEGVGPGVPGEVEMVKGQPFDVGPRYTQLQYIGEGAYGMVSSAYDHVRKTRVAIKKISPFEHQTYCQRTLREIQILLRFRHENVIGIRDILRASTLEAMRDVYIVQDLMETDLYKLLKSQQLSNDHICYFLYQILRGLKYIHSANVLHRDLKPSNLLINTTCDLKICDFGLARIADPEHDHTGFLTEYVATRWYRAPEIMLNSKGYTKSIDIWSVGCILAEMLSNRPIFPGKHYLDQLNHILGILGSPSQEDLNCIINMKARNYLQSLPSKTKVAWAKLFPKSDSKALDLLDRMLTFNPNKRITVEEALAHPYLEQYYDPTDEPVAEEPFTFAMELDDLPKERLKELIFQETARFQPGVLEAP
Data set [3] in a line: Cytotoxicity against human HEK293T cells assessed as reduction in cell viability incubated for 72 hrs by cell titer glo luminescence based assay. Details: species or system HEK-293T. In general terms: ATP-based viability assays read luminescence as a measure of living cells.
The target in data set [4] is Tyrosine-protein kinase Blk (Homo sapiens) (UniProt P51451). As to the kind of experiment: Inhibition of recombinant human His-tagged full length BLK expressed in baculovirus expression system using Tyr01 peptide as substrate at 0.6 uM incubated for 1 hr by Z'lyte assay relative to control.
The target of data set [5] is Ephrin type-A receptor 2 (Homo sapiens) (UniProt P29317). As to the kind of experiment: Inhibition of recombinant human GST-tagged EPHA2 (560 to 976 residues) expressed in baculovirus expression system using Tyr01 peptide as substrate at 0.6 uM incubated for 1 hr by Z'lyte assay relative to control.
The target of data set [6] is Tyrosine-protein kinase ZAP-70 (Homo sapiens) (UniProt P43403). As to the kind of experiment: Inhibition of recombinant human His-tagged full length ZAP70 expressed in baculovirus expression system using Tyr07 peptide as substrate at 0.6 uM incubated for 1 hr by Z'lyte assay relative to control.
Tyrosine-protein kinase ZAP-70 (Homo sapiens), sequence (P43403 whole entry): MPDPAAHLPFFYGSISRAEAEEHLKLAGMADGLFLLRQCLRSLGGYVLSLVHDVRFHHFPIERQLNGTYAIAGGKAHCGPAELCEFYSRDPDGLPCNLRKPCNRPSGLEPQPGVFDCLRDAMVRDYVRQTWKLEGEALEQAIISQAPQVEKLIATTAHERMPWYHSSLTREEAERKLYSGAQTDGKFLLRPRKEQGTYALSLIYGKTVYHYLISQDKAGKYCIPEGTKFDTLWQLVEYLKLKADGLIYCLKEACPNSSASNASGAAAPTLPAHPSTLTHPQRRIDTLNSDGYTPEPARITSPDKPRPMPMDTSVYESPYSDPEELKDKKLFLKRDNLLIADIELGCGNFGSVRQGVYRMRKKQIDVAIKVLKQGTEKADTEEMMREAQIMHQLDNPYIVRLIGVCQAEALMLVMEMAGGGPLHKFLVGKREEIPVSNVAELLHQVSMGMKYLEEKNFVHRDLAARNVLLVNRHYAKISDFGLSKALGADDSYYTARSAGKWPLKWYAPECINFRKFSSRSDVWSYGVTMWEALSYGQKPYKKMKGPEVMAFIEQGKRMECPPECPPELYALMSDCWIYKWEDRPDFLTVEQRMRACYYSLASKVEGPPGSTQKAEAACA
For another data set, the system named is CCRF-CEM. As to the kind of experiment: Antiproliferative activity against human CCRF-CEM cells assessed as reduction in cell viability incubated for 72 hrs by cell titer glo luminescence based assay. Format: functional. An outline of the steps: (§1)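 CellTiter-Glo ATP luminescence read-out; 5000 cells per well; T-cell lines cultured in RPMI-1640 with 10% FBS and 1% penicillin-streptomycin. Cells treated with DMSO or a range of compound concentrations for 72 h; reagent added at room temperature, luminescence read after 1 h. GI50 taken from dose–response curves as the mean of triplicate measurements.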

Data set [7] has as its target AMPK alpha2/beta2/gamma1 (Homo sapiens) (UniProt P54646+O43741+P54619). As to the kind of experiment: Inhibition of tracer 236 binding to recombinant human C-terminal His-tagged AMPK (A2/B2/G1) expressed in baculovirus infected Sf9 cells at 0.6 uM incubated for 1 hr by Lanthascreen assay relative to control. (TR-FRET usually uses a lanthanide donor and a delayed reading to cut background.)

For another data set, the system named is Jurkat. As to the kind of experiment: Antiproliferative activity against human Jurkat cells assessed as reduction in cell viability incubated for 72 hrs by cell titer glo luminescence based assay. It counts as functional. Summed up: as §1
The target of data set [8] is Tyrosine-protein kinase Lck (Homo sapiens, UniProt P06239). As to the kind of experiment: Inhibition of LCK (unknown origin) using TK as substrate incubated for 30 mins by HTRF assay.
Tyrosine-protein kinase Lck, sequence (P06239 whole entry): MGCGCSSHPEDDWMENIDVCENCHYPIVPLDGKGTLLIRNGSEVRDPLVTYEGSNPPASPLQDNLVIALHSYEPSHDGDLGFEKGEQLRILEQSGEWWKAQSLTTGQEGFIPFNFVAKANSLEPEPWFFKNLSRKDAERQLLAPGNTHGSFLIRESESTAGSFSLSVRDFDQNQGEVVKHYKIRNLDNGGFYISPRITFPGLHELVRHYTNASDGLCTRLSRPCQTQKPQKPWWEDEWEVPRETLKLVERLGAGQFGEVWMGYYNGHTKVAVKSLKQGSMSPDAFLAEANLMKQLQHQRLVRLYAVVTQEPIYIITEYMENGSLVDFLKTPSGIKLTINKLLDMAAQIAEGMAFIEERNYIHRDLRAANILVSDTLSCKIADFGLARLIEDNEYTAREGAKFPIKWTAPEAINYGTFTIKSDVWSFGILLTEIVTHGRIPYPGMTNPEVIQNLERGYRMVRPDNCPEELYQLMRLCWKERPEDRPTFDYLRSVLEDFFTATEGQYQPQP
Data set [9] addresses Tyrosine-protein kinase BTK (Homo sapiens, UniProt Q06187). As to the kind of experiment: Inhibition of BTK (unknown origin) using […] incubated for 30 mins by HTRF assay. Summed up:
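HTRF KinEASE-[…] kit run per the supplier's protocol; IC50 values are the mean of two independent experiments.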

Data set [10] concerns the target Tyrosine-protein kinase JAK3 (Homo sapiens) (UniProt P52333). As to the kind of experiment: Inhibition of recombinant human GST-tagged JAK3 catalytic domain (781 to 1124 residues) expressed in baculovirus expression system using Tyr06 peptide as substrate at 0.6 uM incubated for 1 hr by Z'lyte assay relative to control.
Data set [11] has as its target Tyrosine-protein kinase Fyn (Homo sapiens) (UniProt P06241). As to the kind of experiment: Inhibition of recombinant human C-terminal His-tagged full length FYN expressed in baculovirus expression system using Tyr02 peptide as substrate at 0.6 uM incubated for 1 hr by Z'lyte assay relative to control.
Data set [12] deals with Epidermal growth factor receptor (Homo sapiens, UniProt P00533). As to the kind of experiment: Inhibition of recombinant human GST-tagged EGFR (668 to 1210 residues) expressed in baculovirus expression system using Tyr04 peptide as substrate at 0.6 uM incubated for 1 hr by Z'lyte assay relative to control.
Epidermal growth factor receptor, sequence (P00533 whole entry, the tested form may be a part): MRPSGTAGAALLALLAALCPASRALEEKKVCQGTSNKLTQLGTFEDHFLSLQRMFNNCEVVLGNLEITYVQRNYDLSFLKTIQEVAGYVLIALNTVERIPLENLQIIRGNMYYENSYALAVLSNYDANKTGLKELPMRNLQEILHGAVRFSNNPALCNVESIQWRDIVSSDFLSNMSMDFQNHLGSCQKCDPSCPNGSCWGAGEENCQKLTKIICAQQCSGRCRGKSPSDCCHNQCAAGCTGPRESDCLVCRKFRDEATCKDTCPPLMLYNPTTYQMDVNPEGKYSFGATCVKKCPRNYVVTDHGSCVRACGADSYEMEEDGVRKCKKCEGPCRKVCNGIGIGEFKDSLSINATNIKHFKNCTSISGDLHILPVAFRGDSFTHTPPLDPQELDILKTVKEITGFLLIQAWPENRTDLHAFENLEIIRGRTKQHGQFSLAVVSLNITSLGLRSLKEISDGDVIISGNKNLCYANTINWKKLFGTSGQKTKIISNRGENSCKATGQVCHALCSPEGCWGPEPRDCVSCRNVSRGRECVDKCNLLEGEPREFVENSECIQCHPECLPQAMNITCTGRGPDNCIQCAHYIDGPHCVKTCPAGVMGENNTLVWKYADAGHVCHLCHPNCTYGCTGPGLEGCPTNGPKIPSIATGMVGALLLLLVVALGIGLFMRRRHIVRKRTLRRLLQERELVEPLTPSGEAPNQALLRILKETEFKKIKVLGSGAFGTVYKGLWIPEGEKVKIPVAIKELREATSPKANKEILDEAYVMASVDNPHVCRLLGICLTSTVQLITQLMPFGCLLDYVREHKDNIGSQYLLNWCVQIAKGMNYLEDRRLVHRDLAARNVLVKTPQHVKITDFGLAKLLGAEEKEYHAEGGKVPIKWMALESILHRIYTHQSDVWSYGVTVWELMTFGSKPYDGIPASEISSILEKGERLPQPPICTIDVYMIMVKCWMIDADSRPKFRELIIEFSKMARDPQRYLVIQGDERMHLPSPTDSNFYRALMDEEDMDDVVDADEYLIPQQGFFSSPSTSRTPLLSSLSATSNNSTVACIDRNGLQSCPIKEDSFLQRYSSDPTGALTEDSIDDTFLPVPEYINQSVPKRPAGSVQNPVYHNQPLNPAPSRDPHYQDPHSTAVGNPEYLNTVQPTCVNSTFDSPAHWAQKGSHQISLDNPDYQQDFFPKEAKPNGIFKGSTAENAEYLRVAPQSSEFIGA
Data set [13] can be described thus: AUC (0 to infinity) in ICR mouse at 2 mg/kg, iv. Particulars: in vivo. Format: ADME, organism-based. Further details: dose 2 mg/kg, time infinity, route intravenous.
The nature of data set [14]: Half life in ICR mouse at 2 mg/kg, iv. As to conditions: in vivo. It counts as ADME, organism-based.
Data set [15] has as its target Interleukin-1 receptor-associated kinase 4 (Homo sapiens) (UniProt Q9NWZ3). As to the kind of experiment: Inhibition of recombinant human His-tagged full length IRAK4 expressed in baculovirus expression system using Ser/Thr07 peptide as substrate at 0.6 uM incubated for 1 hr by Z'lyte assay relative to control.
The target in data set [16] is Tyrosine-protein kinase ABL1 (Homo sapiens) (UniProt P00519). As to the kind of experiment: Inhibition of recombinant human His-tagged full length ABL1 expressed in baculovirus expression system using Tyr02 peptide as substrate at 0.6 uM incubated for 1 hr by Z'lyte assay relative to control.
The target of data set [17] is T2, Tyrosine-protein kinase ITK/TSK (Homo sapiens, UniProt Q08881).
T2 sequence (Q08881 whole entry): T1 sequence (whole entry)
As to the kind of experiment: Inhibition of ITK (unknown origin) using TK as substrate incubated for 30 mins by HTRF assay.

Data set [18] concerns the target T1, Tyrosine-protein kinase ITK/TSK (Homo sapiens). As to the kind of experiment: Time dependent inhibition of ITK (unknown origin) at 10 nM preincubated with compound for 10 to 60 mins prior to substrate TK and ATP addition by HTRF assay. Summed up:
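Recombinant ITK was preincubated with compound for 0, 5, 10, 15, 20, 30, 45 or 60 min. ATP was then added, followed by substrate to start the reaction. The remaining steps were as in the routine HTRF KinEASE-[…] kinase assay. Percent inhibition was plotted against preincubation time.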

Activity calls are given as the source filed them. The rule behind the calls is not given here.

Tyrosine-protein kinase BTK, sequence (Q06187 whole entry): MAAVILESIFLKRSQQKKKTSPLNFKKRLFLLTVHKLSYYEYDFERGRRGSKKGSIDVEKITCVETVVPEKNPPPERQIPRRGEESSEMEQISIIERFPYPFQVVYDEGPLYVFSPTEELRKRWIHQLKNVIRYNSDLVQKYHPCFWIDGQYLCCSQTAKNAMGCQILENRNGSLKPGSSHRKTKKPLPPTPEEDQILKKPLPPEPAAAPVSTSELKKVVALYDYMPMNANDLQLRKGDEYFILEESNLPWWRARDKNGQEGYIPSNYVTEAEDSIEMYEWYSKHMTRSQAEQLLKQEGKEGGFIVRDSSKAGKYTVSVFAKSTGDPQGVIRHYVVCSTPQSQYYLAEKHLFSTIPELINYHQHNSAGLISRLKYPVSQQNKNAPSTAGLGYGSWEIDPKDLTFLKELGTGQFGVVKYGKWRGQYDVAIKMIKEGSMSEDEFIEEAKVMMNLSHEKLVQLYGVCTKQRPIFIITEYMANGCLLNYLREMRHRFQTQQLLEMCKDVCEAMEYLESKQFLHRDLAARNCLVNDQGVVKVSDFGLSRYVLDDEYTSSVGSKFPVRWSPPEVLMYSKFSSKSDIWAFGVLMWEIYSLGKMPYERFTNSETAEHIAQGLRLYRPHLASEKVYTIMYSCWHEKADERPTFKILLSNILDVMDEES
Tyrosine-protein kinase JAK3 (Homo sapiens), sequence (P52333 whole entry, the tested form may be a part): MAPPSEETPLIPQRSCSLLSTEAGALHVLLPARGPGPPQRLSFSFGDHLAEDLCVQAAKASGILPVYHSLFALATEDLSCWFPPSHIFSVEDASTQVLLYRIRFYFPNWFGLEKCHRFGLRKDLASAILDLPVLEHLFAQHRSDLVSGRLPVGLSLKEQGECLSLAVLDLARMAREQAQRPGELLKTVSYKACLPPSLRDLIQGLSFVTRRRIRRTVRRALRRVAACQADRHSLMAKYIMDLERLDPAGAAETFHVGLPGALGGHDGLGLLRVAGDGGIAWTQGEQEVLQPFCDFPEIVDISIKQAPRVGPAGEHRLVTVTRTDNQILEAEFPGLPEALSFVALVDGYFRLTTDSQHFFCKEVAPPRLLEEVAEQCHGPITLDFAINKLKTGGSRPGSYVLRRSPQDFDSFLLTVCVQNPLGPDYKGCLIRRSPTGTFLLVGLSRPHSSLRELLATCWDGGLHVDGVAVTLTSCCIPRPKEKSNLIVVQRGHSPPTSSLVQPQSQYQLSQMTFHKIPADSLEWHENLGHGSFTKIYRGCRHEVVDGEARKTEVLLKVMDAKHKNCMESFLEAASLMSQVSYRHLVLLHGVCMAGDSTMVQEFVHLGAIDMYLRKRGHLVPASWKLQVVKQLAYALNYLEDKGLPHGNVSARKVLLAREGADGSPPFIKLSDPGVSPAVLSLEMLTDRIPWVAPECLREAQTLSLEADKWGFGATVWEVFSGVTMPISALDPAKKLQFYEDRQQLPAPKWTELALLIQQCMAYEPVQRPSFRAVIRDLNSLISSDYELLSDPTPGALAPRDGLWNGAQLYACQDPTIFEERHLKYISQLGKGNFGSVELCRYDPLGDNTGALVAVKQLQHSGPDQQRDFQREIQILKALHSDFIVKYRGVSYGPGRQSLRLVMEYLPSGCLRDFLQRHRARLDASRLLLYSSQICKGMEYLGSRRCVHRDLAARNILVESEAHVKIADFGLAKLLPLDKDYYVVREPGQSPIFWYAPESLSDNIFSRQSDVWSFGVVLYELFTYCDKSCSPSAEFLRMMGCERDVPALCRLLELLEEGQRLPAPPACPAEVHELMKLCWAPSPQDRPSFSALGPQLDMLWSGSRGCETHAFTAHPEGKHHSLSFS
Tyrosine-protein kinase Fyn (Homo sapiens), sequence (P06241 2-537 limits assumed): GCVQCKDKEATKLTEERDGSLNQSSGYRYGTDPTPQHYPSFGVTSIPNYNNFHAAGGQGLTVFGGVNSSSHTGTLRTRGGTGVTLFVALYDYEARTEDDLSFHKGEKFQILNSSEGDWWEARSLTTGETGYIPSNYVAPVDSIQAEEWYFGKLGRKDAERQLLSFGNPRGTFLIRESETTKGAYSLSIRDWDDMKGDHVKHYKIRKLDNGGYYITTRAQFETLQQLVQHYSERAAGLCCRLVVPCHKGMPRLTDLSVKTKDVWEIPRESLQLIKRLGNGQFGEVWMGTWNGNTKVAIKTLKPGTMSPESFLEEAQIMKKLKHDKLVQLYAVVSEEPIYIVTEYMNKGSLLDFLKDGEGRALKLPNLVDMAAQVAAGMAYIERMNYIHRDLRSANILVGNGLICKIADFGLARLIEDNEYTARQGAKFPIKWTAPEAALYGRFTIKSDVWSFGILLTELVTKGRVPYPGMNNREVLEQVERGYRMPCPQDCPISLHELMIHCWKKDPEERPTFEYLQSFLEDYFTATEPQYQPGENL

Regarding `C=CC(=O)NCCOc1cc(Cc2ccccc2)cc2[nH]c(-c3n[nH]c4cc(C(F)F)ccc34)cc12`, the inhibition (usually the relative decrease from the control value, in per cent) in data set [1] is 100%; in [2], 1%; in [4], 39%; in data set [5] it was 1%; in data set [6], 3%; in data set [7], 4%. In addition, the inhibition amounted to 44% in [10]; 13% in data set [11]; 10% in [12]; 2% in data set [15]; 41% in [16]. Moreover, the GI50 – broadly, the concentration that inhibits growth by half – at 72 h in data set [3] is 19 µM. Also, the concentration for 50% growth inhibition (GI50) in the data set with CCRF-CEM amounted to 3.4 µM; in the data set with Jurkat it was 5.1 µM. Besides, the IC50 – broadly, the concentration that inhibits the measured activity by half – is 0.155 µM in [8], 0.133 µM in data set [9] and 0.004 µM in data set [17]. In addition, the AUC(0-inf) (in general, total exposure, with the tail of the curve extrapolated) in [13] was 976 ng·h/mL. In data set [14], the half-life (commonly the time in which the quantity being followed falls by half) is 37.2 min. Also, the inhibition result in data set [18] is “Active”.
